The list is not random: actives were taken first. Their share in the collection is about 3.5%.
MrgX1 PAM: allosterically activates human MrgX1 receptor signaling; AID 588675; MrgX1-HEK293, Fluo-4 calcium flux, FDSS; active compounds read high; B-score at 10 µM; Q96LB2; actives 0.63% (n = 310,000);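 active = plate-corrected calcium response at least 3 library SD above typical, normal starting fluorescence, not activating the receptor alone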;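 also: compound read alongside a low EC10 to EC30 dose of BAM8-22 agonist; peak minus trough fluorescence over baseline measured at the second addition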
RGS4 inh: human RGS4 inhibition. HEK293 M3R/RGS4 inducible, Fluo-4 calcium flux; active compounds read high; triggered by carbachol at its EC20. P49798. AID 463165. actives 0.45% (n = 310,000). B-score at 10 µM;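 active = B-score, a plate-corrected calcium signal, over three deviations above library mean, with baseline fluorescence within five deviations of library mean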;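 also: RGS4 expression induced by doxycycline in cells with stable M3 receptor; B-score is computed from the integrated fluorescence ratio over baseline after carbachol; higher B-score means a larger calcium signal and so more RGS4 inhibition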
Target sequence (P49798 whole entry, looked up): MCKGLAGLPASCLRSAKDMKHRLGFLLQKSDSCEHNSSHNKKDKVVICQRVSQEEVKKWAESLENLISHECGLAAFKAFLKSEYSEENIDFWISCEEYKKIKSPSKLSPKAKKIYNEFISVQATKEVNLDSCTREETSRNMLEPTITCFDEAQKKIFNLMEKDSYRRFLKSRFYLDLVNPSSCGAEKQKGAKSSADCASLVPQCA
MrgX1 antag: blocks BAM8-22 activation of human MrgX1 receptor. B-score at 10 µM. AID 588676. Q96LB2. actives 1.3% (n = 310,000). MRGX1-HEK293 calcium flux, Fluo-4, BAM8-22 antagonism; active compounds read low;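 active = calcium-response B-score plate-corrected more than 3 library SD below zero, starting fluorescence within 5 deviations, no agonist response on first addition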;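 also: peak minus trough fluorescence over baseline after final BAM8-22 challenge near maximal dose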
MrgX1 agonist: agonists of human MrgX1 receptor; MrgX1-HEK293 cells, Fluo-4 calcium fluorescence, agonist mode; active compounds read high; B-score at 10 µM; actives 0.44% (n = 310,000);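 active = calcium response B-score plate-corrected fluorescence ratio at least 3 library SD, with starting fluorescence B-score inside 5 SD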
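Test system: Stable human MrgX1 HEK293 cell line | Schedule: Overnight plating before 1 h dye loading | Read-out basis: Baseline-normalised fluorescence change ratio, B-scored | Detection: Kinetic calcium dye fluorescence, Fluo-4 NW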
RGS4 act: RGS4 potentiation or activation; HEK293 M3R/inducible RGS4, carbachol calcium flux Fluo4; active compounds read low; B-score at 10 µM; actives 0.92% (n = 310,000); AID 463111;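 active = B-score of the integrated calcium signal more than 4 SD below the library mean, with starting fluorescence not abnormally high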;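 also: negative B-score means reduced calcium response which marks RGS4 activation or potentiation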
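Detection: kinetic calcium fluorescence imaging with Fluo4-AM dye, 2 µM / Material: HEK293 cells with stable M3R and inducible RGS4 / Schedule: recording 10 s baseline at 1 Hz, 100 s post-agonist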
MrgX1 ag confirm: confirmation of human MrgX1 receptor agonists | shares compounds with MrgX1 agonist | MrgX1-HEK293, Fluo-4 calcium fluorescence, FDSS | activation, % at 10 µM | actives 78% (n = 600);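 active = calcium signal rise, corrected for plate position, at least 3 library SD high, with starting brightness within 5 such deviations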
HEK293 Ca flux: MrgX1 antagonist counter-screen hit in parental HEK293 cells; shares compounds with MrgX1 antag; Fluo-4 calcium fluorescence, FDSS; fluorescence ratio F(max-min)/F0 at 10 µM; actives 2% (n = 4,000); AID 624111;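 active = duplicate-averaged calcium fluorescence ratio at least three times the standard deviation of buffer wells, a nonspecific response in parental cells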
HEK293 Ca counter: activity in parental HEK293 cells without MrgX1 | shares compounds with MrgX1 antag | parental HEK293 calcium flux, Fluo-4 fluorescence ratio; active compounds read high | fluorescence ratio F(max-min)/F0 at 10 µM | actives 0.4% (n = 4,000) | AID 624114;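 active = calcium fluorescence ratio, averaged over duplicates, at least 3 SD of the buffer-well ratio, meaning a nonspecific response in receptor-free cells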;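 also: untransfected parental HEK293 lacking MrgX1 used as counterscreen for MrgX1 allosteric activators; fluorescence change taken during the second addition on a kinetic imager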
HEK293 Ca cntr2: MrgX1 activator counter-screen hit in parental HEK293 cells | shares compounds with MrgX1 antag | Fluo-4 calcium fluorescence (FDSS); active compounds read high | fluorescence ratio F(max-min)/F0 at 10 µM | actives 8.7% (n = 4,000) | AID 624115;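 active = calcium fluorescence ratio at least three times the spread of buffer wells, meaning a non-specific response in parental cells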
Active calls of the source: *; i = inactive; · = no result given.

SMILES	MrgX1 PAM	RGS4 inh	MrgX1 antag	MrgX1 agonist	RGS4 act	MrgX1 ag confirm	HEK293 Ca flux	HEK293 Ca counter	HEK293 Ca cntr2
N#CC1(Nc2ccccc2)C(=O)Nc2ccccc21 (stereo not given)	i	i	i	37.4*	i	137.4%*	i	i	i
CCn1cc(/C=C(\NC(=O)c2ccccc2F)C(=O)NCCCn2ccnc2)c2ccccc21	i	i	i	i	i	·	·	·	·
COc1ccc(C(C)=O)cc1CSC(=N)N	i	i	i	46.6*	i	239.9%*	i	i	i
O=C(OCc1cc2ccccc2[nH]c1=O)c1cccs1	i	i	i	38.2*	i	i	i	i	i
O=C(NCCS(=O)(=O)N1CCN(c2cccc(Cl)c2)CC1)c1cc(=O)c2ccccc2o1	i	i	i	i	i	·	·	·	·
COc1ccc(-c2csc3ncnc(N4CCN(c5ccc(OC)cc5)CC4)c23)cc1	i	i	i	i	i	·	·	·	·
CC[C@@H](C(=O)[C@@H](C)[C@@H](O)[C@H](C)CCc1ccc(C)c(O)c1C(=O)O)[C@H]1O[C@](CC)([C@H]2CC[C@](O)(CC)[C@H](C)O2)C[C@@H]1C	i	i	i	147*	i	909.0%*	i	i	198*
O=C(O)c1ccc(-c2ccc(/C=c3/sc4nc5ccccc5n4c3=O)o2)cc1Cl	i	i	i	80.7*	i	465.1%*	0.128*	i	104*
O=C(NCCN1CCOCC1)C1CCN(c2ncnc3c2sc2cccc(F)c23)CC1	i	i	i	i	i	·	·	·	·
O=C(Nc1ccc(Cl)cc1)OCc1cc(-c2ccccc2Cl)on1	i	i	i	i	i	·	·	·	·
O=C(c1cccc(Cl)c1)C1CCCN(C(=O)c2ccc3c(c2)OCO3)C1 (stereo not given)	i	i	i	i	i	·	·	·	·
Cc1ccc(S(=O)(=O)C(C#N)c2nc3ccccc3nc2N2CCCC2)cc1 (stereo not given)	i	i	i	30.1*	i	i	i	i	51.6*
Cc1onc(-c2ccccc2)c1C(=O)NNC(=S)NC(=O)c1ccc(Cl)cc1Cl	i	i	i	180*	i	714.3%*	i	i	115*
Nc1ccc(-c2cnc3ccccc3n2)cc1	i	i	i	27.8*	i	87.1%*	i	i	i
CC(=O)N1CCC(C(=O)NCCOc2ccc(C)cc2)CC1	i	i	i	i	i	·	·	·	·
COc1ccc(CNC(=O)Cn2c(=O)n(CC(=O)N3CCCCC3)c(=O)c3sccc32)cc1	i	i	i	i	i	·	·	·	·
Cc1onc(-c2ccccc2)c1C(=O)NNC(=S)NC(=O)/C=C/c1ccccc1	i	i	i	95.1*	i	454.7%*	i	i	72.1*
Cc1cc(OC(=O)c2ccccc2)n(CCC#N)n1	i	i	i	37.8*	i	194.5%*	i	i	i
Cc1nn(C)cc1S(=O)(=O)Nc1ccccc1Br	i	i	i	i	i	·	·	·	·
Cc1cc(C)c2c(=O)n(CC(=O)NC3CCCC3)sc2n1	i	i	i	29.4*	i	182.5%*	i	i	i
Cc1onc(-c2ccccc2)c1C(=O)NNC(=S)NC(=O)c1ccc(Br)cc1	i	i	i	85.7*	i	705.3%*	i	i	138*
Nc1nc2ccccc2n1CCOc1ccc(F)cc1	i	i	i	40.6*	i	134.0%*	i	i	i
Cc1ccc(C)c(NC(=O)C2CC=CCC2C(=O)O)c1 (stereo not given)	i	i	i	i	i	·	·	·	·
C[C@@H](NC(=O)/C(C#N)=C/c1ccc(O)c(O)c1)c1ccccc1	i	·	i	i	·	·	·	·	·
